Results gathered from unrelated publications.
Each line is one published result; the experiments were not run side by side.
Organism: Leishmania donovani
Observed: parasite growth

| SMILES | assay | test system | conditions | measurement | value |
| --- | --- | --- | --- | --- | --- |
| COc1cc(NC(C)CCCNC(=S)NCCCC(C)Nc2cc(OC)cc3cccnc23)c2ncccc2c1.Cl.Cl (stereo not drawn) | resazurin | – | promastigote | IC50 | 4 to 9 µg/mL |
| C[C@@H]1[C@H](O)[C@@H](C)/C=C/C=C/C=C/C=C/C=C/C=C/C=C/[C@H](O[C@@H]2O[C@H](C)[C@@H](O)[C@H](N)[C@@H]2O)C[C@@H]2O[C@](O)(C[C@@H](O)C[C@@H](O)[C@H](O)CC[C@@H](O)C[C@@H](O)CC(=O)O[C@H]1C)C[C@H](O)[C@H]2C(=O)O | MTT | – | 48 h, promastigote | IC90 | 5400 nM |
| CCCCCCCC/C=C\CCCCCCCCCCCCOP(=O)([O-])OCC[N+](C)(C)C | resazurin | – | 50 µM, 72 h, promastigote | inhibition | 108% |
| COc1ccccc1-c1n[nH]c2nc(N[C@H]3CC[C@H](NS(=O)(=O)CCCOCCOCCNC(=O)OC(C)(C)C)CC3)ncc12 | – | – | amastigote | EC50 | 1360 nM |
| N=C(N)c1ccc(OCCCCCOc2ccc(C(=N)N)cc2)cc1 | resazurin | – | promastigote | IC50 | 1 µg/mL |
| CCCCCCCCCCCCCCCCOP(=O)([O-])OCC[N+](C)(C)C | resazurin | – | 25 µM, 72 h, promastigote | inhibition | 100% |
| COc1ccccc1-c1n[nH]c2nc(NC3CCN(C(=O)Cc4ccc(OCCOCCNC(=O)OC(C)(C)C)cc4)CC3)ncc12 | – | – | amastigote | EC50 | 4200 nM |
| c1ccc(-c2nc(N3CCCC3)c3ccccc3n2)nc1 | – | THP-1 | intracellular, amastigote | IC50 | 2500 nM |
| COc1ccccc1-c1n[nH]c2nc(NC3CCN(C(=O)Cc4ccc(OCCOCCN)cc4)CC3)ncc12 | – | – | amastigote | EC50 | 1990 nM |
| C[C@@H]1[C@H](O)[C@@H](C)/C=C/C=C/C=C/C=C/C=C/C=C/C=C/[C@H](O[C@@H]2O[C@H](C)[C@@H](O)[C@H](N)[C@@H]2O)C[C@@H]2O[C@](O)(C[C@@H](O)C[C@@H](O)[C@H](O)CC[C@@H](O)C[C@@H](O)CC(=O)O[C@H]1C)C[C@H](O)[C@H]2C(=O)O | resazurin | – | 72 h, promastigote | IC90 | 1.8 µg/mL |
| c1ccc(CN2CCN(c3nc(-c4ccccn4)nc4ccccc34)CC2)cc1 | imaging | THP-1 | intracellular, amastigote | IC50 | 2600 nM |
| COc1ccccc1-c1n[nH]c2nc(N[C@H]3CC[C@H](NS(=O)(=O)CCCOCCOCCN)CC3)ncc12 | – | THP-1 | intracellular, amastigote | EC50 | 24700 nM |
